Measurements taken from ChEMBL document CHEMBL3751756, “Hydroxylated chalcones with dual properties: Xanthine oxidase inhibitors and radical scavengers” (Bioorg Med Chem, 2016).

Assays:
[1] = Cytoprotective activity against amyloid beta-induced oxidative stress in mouse Neuro2a cells assessed as cell viability at 250 uM after 6 hrs by MTT assay; type: functional; details: N2a, read-out: Activity
In short: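 Murine Neuro-2A cells in DMEM with 10% FBS and penicillin-streptomycin, 37°C, 5% CO2; trypsinized ≤1 min, seeded 2,000–4,000 cells/mL, 6 h. Then added 10 μL of 250 μM compound (stock), 15 μL of 833 μM Aβ 25–35 (stock), and MTT (5 mg/mL); 6 h, then SDS/DMF extraction buffer 6 h at 37°C in dark; A570 as percent of unstressed control.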

[2] = Antioxidant activity assessed as DPPH radical scavenging activity by measuring remaining DPPH level at 20 uM after 30 mins by plate reader analysis; type: physicochemical; details: 0.5 h
In short: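 DPPH (0.2 mM in ethanol, 50 μL freshly prepared) mixed with 150 μL test compound in ethanol, 5–50 μM range; 30 min at room temperature in dark; loss of absorbance at 517 nm read. Scavenging activity = (1 − A_test/A_control) × 100%, control lacking scavenger; reported activity taken at 20 µM compound.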

[3] = molecular target: Xanthine dehydrogenase/oxidase (Bos taurus, UniProt P80457); test: Inhibition of bovine xanthine oxidase assessed as conversion of xanthine to uric acid by spectroscopic analysis
In short: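 XO suspended in 20 mM phosphate pH 7.5, added to xanthine (final 46 μM; final enzyme 39 μg/mL); uric acid formation followed at 295 nm for 5 min. Eleven inhibitor concentrations bracketing the IC50; rates by linear regression of absorbance vs time, fitted to a three-parameter logistic to give IC50.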

Xanthine dehydrogenase/oxidase, sequence (P80457 whole entry): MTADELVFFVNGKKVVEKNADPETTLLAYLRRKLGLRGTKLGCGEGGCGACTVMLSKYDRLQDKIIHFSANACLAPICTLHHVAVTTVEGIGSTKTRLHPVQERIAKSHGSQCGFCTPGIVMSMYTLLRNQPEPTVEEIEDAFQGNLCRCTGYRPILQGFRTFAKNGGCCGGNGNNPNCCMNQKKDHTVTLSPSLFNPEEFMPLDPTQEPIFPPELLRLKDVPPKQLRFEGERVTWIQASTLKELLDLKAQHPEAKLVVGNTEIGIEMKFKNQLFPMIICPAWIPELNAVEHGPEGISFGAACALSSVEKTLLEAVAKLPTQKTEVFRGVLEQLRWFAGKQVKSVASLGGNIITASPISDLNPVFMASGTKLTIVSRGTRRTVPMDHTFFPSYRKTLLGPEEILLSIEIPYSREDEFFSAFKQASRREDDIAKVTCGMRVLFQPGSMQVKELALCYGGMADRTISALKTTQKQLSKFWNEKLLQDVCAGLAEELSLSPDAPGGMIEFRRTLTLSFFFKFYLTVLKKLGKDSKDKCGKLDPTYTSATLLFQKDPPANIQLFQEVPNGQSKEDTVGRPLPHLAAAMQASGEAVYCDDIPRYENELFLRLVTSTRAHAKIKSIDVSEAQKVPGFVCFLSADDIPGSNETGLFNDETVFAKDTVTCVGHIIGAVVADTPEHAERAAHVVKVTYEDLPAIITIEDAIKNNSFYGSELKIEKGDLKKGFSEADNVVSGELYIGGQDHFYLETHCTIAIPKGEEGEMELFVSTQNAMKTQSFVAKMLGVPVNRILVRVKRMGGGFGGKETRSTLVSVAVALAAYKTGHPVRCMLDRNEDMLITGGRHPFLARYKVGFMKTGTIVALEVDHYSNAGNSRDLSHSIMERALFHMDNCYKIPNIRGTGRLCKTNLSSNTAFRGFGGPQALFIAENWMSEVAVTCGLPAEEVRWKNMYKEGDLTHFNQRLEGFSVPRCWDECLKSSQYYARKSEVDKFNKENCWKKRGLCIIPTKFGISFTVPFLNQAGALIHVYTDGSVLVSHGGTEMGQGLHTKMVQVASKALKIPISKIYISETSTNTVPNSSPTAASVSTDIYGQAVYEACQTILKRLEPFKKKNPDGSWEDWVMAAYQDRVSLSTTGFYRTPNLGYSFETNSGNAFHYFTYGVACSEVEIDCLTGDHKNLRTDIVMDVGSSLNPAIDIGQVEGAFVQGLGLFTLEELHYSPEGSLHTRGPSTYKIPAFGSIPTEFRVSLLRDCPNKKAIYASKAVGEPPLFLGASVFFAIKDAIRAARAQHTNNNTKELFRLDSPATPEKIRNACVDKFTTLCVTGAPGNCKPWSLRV

SMILES	viability at 250 µM [1] [%]	Activity [2] [%]	IC50 ([3]; read-out: IC50) [µM]	IC50 [3]
O=C(/C=C/c1cccc(O)c1)c1ccc(O)cc1O	6.9	0.5	27	
O=C(/C=C/c1ccc(O)c(O)c1)c1cc(O)ccc1O	46	91	17	
O=C(/C=C/c1ccc(O)c(O)c1)c1cccc(O)c1	35	82	5.3	
O=C(/C=C/c1ccc(O)c(O)c1)c1ccccc1	4.3	90	53	
O=C(/C=C/c1ccccc1O)c1ccccc1	3	-0.6		Not Active
O=C(/C=C/c1ccc(O)c(O)c1)c1cc(O)cc(O)c1	26	84	6.5	
O=C(/C=C/c1ccc(O)c(O)c1)c1ccc(O)c(O)c1O	118	92	1.2	
O=C(/C=C/c1ccc(O)c(O)c1)c1ccc(O)c(O)c1	40	77	3	
O=C(/C=C/c1ccccc1)c1cccc(O)c1	5.9	0.2		Not Active
O=C(/C=C/c1ccc(O)c(O)c1)c1ccc(O)cc1	28	42	4.3	
O=C(/C=C/c1ccc(O)c(O)c1)c1c(O)cccc1O	28	90	35	
O=C(/C=C/c1cccc(O)c1O)c1ccc(O)c(O)c1	46	70	93	
O=C(/C=C/c1cc(O)ccc1O)c1ccc(O)c(O)c1	70	86	8.6	
O=C(/C=C/c1ccc(O)c(O)c1O)c1ccc(O)c(O)c1O	91	82	5.5	
O=C(/C=C/c1ccc(O)c(O)c1O)c1ccc(O)c(O)c1	51	57	18	
O=C(/C=C/c1ccccc1)c1ccc(O)cc1O [2',4'-DIHYDROXYCHALCONE]	3.9	-3		Not Active
O=C(/C=C/c1ccccc1)c1ccccc1O [2'-HYDROXYCHALCONE]	1.7	6.7		Not Active
O=C(/C=C/c1ccccc1)c1ccc(O)cc1 [4'-HYDROXYCHALCONE]	1.4	-1.4		Not Active
O=C(/C=C/c1ccc(O)cc1)c1ccccc1 [4-HYDROXYCHALCONE]	0	-9.1	290	
O=C(/C=C/c1ccc(O)c(O)c1)c1ccc(O)cc1O [BUTEIN]	71	90	1.3	
